Where “and” joins values, the source holds several entries; their conditions need not be identical. Identical values can stand only once. Calls of active or inactive are those of the source. The rule behind the calls is not given here.
Experiments:
[1] = target: T1, Caspase-3 (Homo sapiens, UniProt P42574); assay: Inhibition of recombinant human caspase-3
T1 sequence (P42574 whole entry): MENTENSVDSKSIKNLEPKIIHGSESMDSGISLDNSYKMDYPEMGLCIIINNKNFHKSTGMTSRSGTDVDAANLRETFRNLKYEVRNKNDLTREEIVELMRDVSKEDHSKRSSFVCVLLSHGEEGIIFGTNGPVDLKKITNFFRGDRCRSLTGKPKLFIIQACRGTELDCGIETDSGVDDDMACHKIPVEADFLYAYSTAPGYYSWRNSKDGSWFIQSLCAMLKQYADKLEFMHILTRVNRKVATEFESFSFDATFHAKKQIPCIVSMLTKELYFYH

[2] = system: C20/A4; assay: In vitro inhibition of Chondrocyte cell line C20/A4 apoptosis at 10 uM of compound; type: functional, Homo sapiens
Summary of the method: (§1)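 Immortalized human chondrocyte line C20/A4 seeded at 20 000 cells/well overnight, then exposed 24 h to 4 μg/mL camptothecin with or without compound. Floating and adherent cells combined and lysed 30 min at 4 °C, then clarified at 14000g. Mono- and oligonucleosome DNA fragments measured by cell death ELISA; result expressed as % inhibition of apoptosis.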

[3] = system: C20/A4; assay: In vitro inhibition of Chondrocyte cell line C20/A4 apoptosis at 25 uM of compound; type: functional, Homo sapiens; summary of the method: as §1
[4] = target: T2, Caspase-4 (Homo sapiens, UniProt P49662); assay: Inhibitory activity against caspase-4; conditions: read-out: Ki app
T2 sequence (P49662 whole entry): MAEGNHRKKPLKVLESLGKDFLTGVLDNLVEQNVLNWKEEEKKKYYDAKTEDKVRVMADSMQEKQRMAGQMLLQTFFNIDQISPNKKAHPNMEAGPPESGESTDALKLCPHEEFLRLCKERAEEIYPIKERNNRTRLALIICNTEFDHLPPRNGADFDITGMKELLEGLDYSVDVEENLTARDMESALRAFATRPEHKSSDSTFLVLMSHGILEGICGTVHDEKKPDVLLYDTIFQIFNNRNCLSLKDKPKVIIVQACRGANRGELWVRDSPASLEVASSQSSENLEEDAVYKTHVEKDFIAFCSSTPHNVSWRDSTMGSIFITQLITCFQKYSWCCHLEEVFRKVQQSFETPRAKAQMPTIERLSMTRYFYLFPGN
Summary of the method: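 Recombinant full-length human caspase 4, ~10 units/assay, in potassium acetate pH 5.8 with 1 mM EDTA, 10% sucrose, 0.1% CHAPS and 5 mM β-mercaptoethanol. Substrate 100 μM Ac-LEED-AMC. Read at 360/460 nm, 30 °C, 5% final DMSO. Single-dose screen (typically 5–50 μM), then IC50 curves for actives.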

[5] = target: T3, Caspase-6 (Homo sapiens, UniProt P55212); assay: Inhibitory activity against Caspase-6; conditions: read-out: Ki app
T3 sequence (P55212 whole entry): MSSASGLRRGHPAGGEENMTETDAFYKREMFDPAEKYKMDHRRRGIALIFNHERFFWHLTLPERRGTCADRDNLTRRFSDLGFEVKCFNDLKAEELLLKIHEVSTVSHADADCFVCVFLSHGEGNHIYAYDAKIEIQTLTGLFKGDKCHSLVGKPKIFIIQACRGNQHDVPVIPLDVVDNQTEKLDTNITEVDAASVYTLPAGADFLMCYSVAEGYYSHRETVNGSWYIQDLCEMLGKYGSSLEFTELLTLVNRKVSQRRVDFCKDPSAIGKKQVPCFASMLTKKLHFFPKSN
Summary of the method: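 Recombinant full-length human caspase 6 (~10 units/assay) in 50 mM Tris-HCl pH 7.4 with 0.1% CHAPS, 1.5 mM MgCl2, 1 mM EDTA and 5 mM β-mercaptoethanol. Substrate 10 μM Ac-DEVD-AMC. AMC monitored at 360/460 nm, 30 °C, final DMSO 5%. Single-dose screen (typically 5–50 μM), then IC50 determination.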

[6] = target: T4, Caspase-1 (Homo sapiens, UniProt P29466); assay: Inhibitory activity against caspase-1; conditions: read-out: Ki app
T4 sequence (P29466 whole entry): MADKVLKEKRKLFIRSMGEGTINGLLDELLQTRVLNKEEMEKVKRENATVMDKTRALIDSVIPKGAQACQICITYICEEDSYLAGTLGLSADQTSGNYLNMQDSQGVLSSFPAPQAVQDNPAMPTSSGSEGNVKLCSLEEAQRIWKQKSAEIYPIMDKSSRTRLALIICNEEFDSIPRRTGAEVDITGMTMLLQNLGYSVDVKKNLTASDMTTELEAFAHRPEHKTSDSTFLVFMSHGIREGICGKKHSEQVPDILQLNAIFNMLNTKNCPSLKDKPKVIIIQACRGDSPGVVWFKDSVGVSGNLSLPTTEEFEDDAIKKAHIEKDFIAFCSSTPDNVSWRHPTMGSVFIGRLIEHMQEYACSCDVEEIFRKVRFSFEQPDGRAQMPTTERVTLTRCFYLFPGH
Summary of the method: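 Recombinant full-length human caspase 1, ~10 units/assay, in 25 mM K+HEPES pH 7.5 with 10% sucrose, 0.1% CHAPS and 5 mM β-mercaptoethanol. Substrate 10 μM Ac-YVAD-AMC. AMC read at 360/460 nm, 30 °C, with 5% final DMSO. Single-dose screen (typically 5–50 μM), followed by IC50 curves for active compounds.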

[7] = target: Caspase-8 (Homo sapiens, UniProt Q14790); assay: Inhibitory activity against Caspase-8; conditions: read-out: Ki app
Summary of the method: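 Recombinant full-length human caspase 8, ~10 units/assay, in Na+MOPS pH 7.5 with 10% glycerol, 0.25 mM EDTA and 5 mM β-mercaptoethanol. Substrate 10 μM Ac-IETD-AMC. Fluorescence at 360/460 nm, 30 °C, 5% final DMSO. Compounds screened at a single dose (typically 5–50 μM), then full IC50 curves for actives.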

[8] = target: T5, Caspase-9 (Homo sapiens, UniProt P55211); assay: Inhibitory activity against Caspase-9; conditions: read-out: Ki app
T5 sequence (P55211 whole entry): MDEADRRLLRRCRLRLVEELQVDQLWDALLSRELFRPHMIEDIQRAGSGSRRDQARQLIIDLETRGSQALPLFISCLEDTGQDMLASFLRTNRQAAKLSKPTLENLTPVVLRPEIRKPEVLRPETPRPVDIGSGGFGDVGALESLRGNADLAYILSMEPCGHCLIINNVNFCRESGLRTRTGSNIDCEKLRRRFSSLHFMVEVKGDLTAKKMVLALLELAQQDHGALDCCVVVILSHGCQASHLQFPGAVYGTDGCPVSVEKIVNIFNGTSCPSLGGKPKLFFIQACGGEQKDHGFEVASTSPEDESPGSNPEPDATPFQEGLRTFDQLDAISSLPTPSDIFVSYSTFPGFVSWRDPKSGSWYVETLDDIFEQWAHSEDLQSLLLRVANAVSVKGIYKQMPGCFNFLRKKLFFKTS

[9] = target: T1, Caspase-3; assay: Inhibitory activity against caspase-3; conditions: read-out: Ki app
Summary of the method: (§2)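 Recombinant full-length human caspase 3 or 7, ~10 units/assay (1 unit = 1 pmol AMC/min). Substrate 10 μM Ac-DEVD-AMC. AMC fluorescence at 360/460 nm, 30 °C, with 5% final DMSO. Single-dose screen (typically 5–50 μM), then IC50 curves; repeated IC50s had CVs typically <30%.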

[10] = target: T6, Caspase-2 (Homo sapiens, UniProt P42575); assay: Inhibitory activity against caspase-2; conditions: read-out: Ki app
T6 sequence (P42575 whole entry): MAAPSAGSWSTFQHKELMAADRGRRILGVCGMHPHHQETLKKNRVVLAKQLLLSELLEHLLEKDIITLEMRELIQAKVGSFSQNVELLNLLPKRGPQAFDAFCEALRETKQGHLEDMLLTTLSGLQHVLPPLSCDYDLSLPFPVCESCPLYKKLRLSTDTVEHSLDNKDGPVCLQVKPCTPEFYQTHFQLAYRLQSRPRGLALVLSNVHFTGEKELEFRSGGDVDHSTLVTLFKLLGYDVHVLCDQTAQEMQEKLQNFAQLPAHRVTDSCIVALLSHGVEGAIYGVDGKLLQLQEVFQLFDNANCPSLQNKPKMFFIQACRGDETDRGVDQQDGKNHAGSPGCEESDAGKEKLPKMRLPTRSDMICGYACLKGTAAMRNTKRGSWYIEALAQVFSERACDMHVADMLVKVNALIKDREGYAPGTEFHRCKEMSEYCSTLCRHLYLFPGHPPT
Summary of the method: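 Recombinant full-length human caspase 2 (~10 units/assay) in 50 mM sodium acetate pH 6.2 with 10% glycerol, 0.25 mM EDTA and 5 mM β-mercaptoethanol. Substrate 25 μM Ac-VDVAD-AMC. Fluorescence at 360/460 nm, 30 °C, final DMSO 5%. Compounds screened at a single dose (typically 5–50 μM), then full IC50 curves where activity was seen.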

[11] = target: T7, Caspase-7 (Homo sapiens, UniProt P55210); assay: Inhibitory activity against Caspase-7; conditions: read-out: Ki app; summary of the method: as §2
T7 sequence (P55210 whole entry): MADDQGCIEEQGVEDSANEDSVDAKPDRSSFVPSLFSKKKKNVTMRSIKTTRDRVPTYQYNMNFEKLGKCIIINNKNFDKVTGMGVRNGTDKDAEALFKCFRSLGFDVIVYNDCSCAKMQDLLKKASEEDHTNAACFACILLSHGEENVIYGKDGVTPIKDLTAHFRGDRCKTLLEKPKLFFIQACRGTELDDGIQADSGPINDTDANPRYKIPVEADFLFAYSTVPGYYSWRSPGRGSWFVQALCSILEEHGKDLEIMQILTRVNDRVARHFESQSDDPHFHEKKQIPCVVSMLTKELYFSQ

[12] = target: T1, Caspase-3; assay: In vitro inhibition of Caspase-3 in presence of camptothecin induced chondrocyte cell cytosol.
Summary of the method: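 IC50 measured in cytosol from camptothecin-treated (apoptotic) chondrocytes at 90% of assay volume. Two conditions: the endogenous caspase 3-like activity alone, or with added recombinant human caspase 3 (~10 units/assay). Buffer was 25 mM K+HEPES pH 7.5, 0.1% CHAPS, 50 mM KCl and 5 mM β-mercaptoethanol, with 10 μM Ac-DEVD-AMC. AMC fluorescence was read at 30 °C (ex 360/em 460 nm) with 5% final DMSO.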

[13] = target: T1, Caspase-3; assay: In vitro inhibition of Caspase-3 in presence of uninduced chondrocyte cell cytosol
Summary of the method: (§3)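 IC50 against recombinant full-length human caspase 3 (~10 units/assay; 1 unit = 1 pmol AMC/min), with cytosol from uninduced (nonapoptotic) chondrocytes making up 90% of assay volume. Assay buffer was 25 mM K+HEPES pH 7.5, 0.1% CHAPS, 50 mM KCl and 5 mM β-mercaptoethanol, with 10 μM Ac-DEVD-AMC. AMC was read at 30 °C (ex 360/em 460 nm) with 5% final DMSO.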

[14] = target: T1, Caspase-3; assay: In vitro inhibition of Caspase-3 in presence of naive chondrocyte cell cytosol; summary of the method: as §3
[15] = system: Jurkat (Homo sapiens); assay: In vitro inhibition of Jurkat cell apoptosis at 10 uM of compound
[16] = system: Jurkat (Homo sapiens); assay: In vitro inhibition of Jurkat cell apoptosis at 50 uM of compound
[17] = system: C20/A4; assay: In vitro inhibition of Chondrocyte cell line C20/A4 apoptosis at 10 uM of compound; Not active; type: functional, cell-based; conditions: Homo sapiens; summary of the method: as §1
[18] = system: C20/A4; assay: In vitro inhibition of Chondrocyte cell line C20/A4 apoptosis at 25 uM of compound; Not active; type: functional, cell-based; conditions: Homo sapiens; summary of the method: as §1

Sequence of Caspase-8 (Q14790 217-374 limits assumed): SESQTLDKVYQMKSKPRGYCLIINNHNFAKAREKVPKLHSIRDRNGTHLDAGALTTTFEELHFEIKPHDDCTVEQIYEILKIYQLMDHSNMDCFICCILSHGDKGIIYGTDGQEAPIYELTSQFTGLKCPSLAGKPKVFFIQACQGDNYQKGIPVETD
Sequence of Caspase-8 (Q14790 385-479 limits assumed): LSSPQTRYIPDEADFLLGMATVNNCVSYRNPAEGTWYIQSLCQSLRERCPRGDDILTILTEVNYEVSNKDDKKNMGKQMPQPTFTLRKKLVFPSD

| IC50 [1] | Ki [4] [µM] | Ki [5] [µM] | Ki [6] [µM] | Ki [7] [µM] | Ki [8] [µM] | Ki [9] [µM] | Ki [10] [µM] | Ki [11] [µM] | SMILES | Inhibition [2] [%] | Inhibition [3] [%] | Inhibition [15] [%] | Inhibition [16] [%] | other results |
| --- | --- | --- | --- | --- | --- | --- | --- | --- | --- | --- | --- | --- | --- | --- |
| > 50 µM |  |  |  |  |  |  |  |  | CN1C(=O)C(=O)c2ccccc21 |  |  |  |  |  |
|  |  |  |  |  |  |  |  |  | O=C1C(=O)N(Cc2ccncc2)c2ccc(S(=O)(=O)N3CCC[C@H]3COc3ccccc3)cc21 | 64 | 89 |  |  |  |
| 0.14 µM |  |  |  |  |  |  |  |  | O=C1Nc2ccc(S(=O)(=O)N3CCCC3C(=O)Nc3ccccc3)cc2C1=O (centres undefined) |  |  |  |  |  |
| > 50 µM |  |  |  |  |  |  |  |  | CN1C(=O)C(=O)c2cc(C(=O)O)ccc21 |  |  |  |  |  |
| 0.25 µM | 5 | 1 | 18 | 31 | 5 | 0.13 | > 25 | 0.17 | O=C1C(=O)N(Cc2ccccc2)c2ccc([N+](=O)[O-])cc21 |  |  |  |  |  |
| 1 µM | 4 | 1.7 | 12 | > 50 | 7.2 | 0.5 | > 50 | 0.29 | CN1C(=O)C(=O)c2cc([N+](=O)[O-])ccc21 |  |  |  |  |  |
| 30 µM and 47 µM |  |  |  |  |  |  |  |  | CN1C(=O)C(=O)c2cc(S(=O)(=O)N3CCC[C@H]3COc3ccccc3)ccc21 | 48 | 85 | 41 | 92 | IC50 [12]: 0.84 µM; IC50 [13]: 7.5 µM; IC50 [14]: 7.5 µM |
| 2.8 µM | > 50 | > 50 | 9 | > 50 | 12 | 1.4 | > 50 | 3 | O=C1Nc2ccc(S(=O)(=O)N3CCCC3)cc2C1=O |  |  |  |  |  |
| 18 µM |  |  |  |  |  |  |  |  | COC[C@H]1CCCN1S(=O)(=O)c1ccc2c(c1)C(=O)C(=O)N2 |  |  | 15 | 22 | NA [17]: inactive; NA [18]: inactive |
|  |  |  |  |  |  |  |  |  | C=CCN1C(=O)C(=O)c2cc(S(=O)(=O)N3CCC[C@H]3COc3ccccc3)ccc21 | 71 | 95 | 60 | 89 |  |
